Experimental data as given in ChEMBL document CHEMBL5143661, “Efficiency of bis-amidate phosphonate prodrugs” (Bioorg Med Chem Lett, 2022).

Experiments:
[1] = Stability of the compound in human K562 cell lysates in lysis buffer assessed as parent compound remaining measured after 4 hrs; type: ADME, subcellular; conditions: k562, 4 h
Outline: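 Compound incubated 4 h in K562 cell extract, 5 mg/mL in lysis buffer; percent parent remaining determined (n=2).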

[2] = Stability of the compound in 50% plasma (unknown origin) in PBS assessed as parent compound remaining measured after 24 hrs; type: ADME, cell-free; conditions: unidentified
Outline: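 Compound incubated 24 h in 50% plasma diluted in phosphate-buffered saline; percent parent remaining determined (n=2).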

[3] = Induction of interferon gamma production in human Vgamma9Vdelta2 T cells pretreated with K562 cells followed by compound washout and cocultured with Vgamma9Vdelta2 T cells and measured after 60 mins by ELISA; type: functional, cell-based; conditions: Vgamma9Vdelta2 T cell
Outline: (§1)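 K562 cells loaded with compound over a dose range for 15, 60 or 240 min, washed, then co-cultured with human Vγ9Vδ2 T cells.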

K562 = assay: Cytotoxicity against human K562 cells assessed as inhibition of cell growth incubated for 72 hrs; type: functional, cell-based; conditions: K562, 72 h
[4] = Induction of Vgamma9Vdelta2 T cell proliferation in human peripheral blood; type: functional, cell-based
[5] = Induction of interferon gamma production in human Vgamma9Vdelta2 T cells pretreated with K562 cells followed by compound washout and cocultured with Vgamma9Vdelta2 T cells and measured after 240 mins by ELISA; type: functional, cell-based; conditions: Vgamma9Vdelta2 T cell; outline: as §1
[6] = Induction of interferon gamma production in human Vgamma9Vdelta2 T cells pretreated with K562 cells followed by compound washout and cocultured with Vgamma9Vdelta2 T cells and measured after 15 mins by ELISA; type: functional, cell-based; conditions: Vgamma9Vdelta2 T cell; outline: as §1

Compound | Stability [1] [%] | Stability [2] [%] | EC50 [3] [nM] | IC50 (K562) [nM] | EC50 [4] [nM] | EC50 [5] [nM] | EC50 [6] [nM]
COC(=O)[C@@H](NP(=O)(CCC=C(C)C)N[C@H](C(=O)OC)C(C)C)C(C)C | 85 | 99 |  |  |  |  | 
CC(C)=CCCP(=O)(N[C@@H](C)C(=O)OC(C)C)N[C@@H](C)C(=O)OC(C)C | 79 | 90 |  |  |  |  | 
CCOC(=O)CNP(=O)(CCC=C(C)C)NCC(=O)OCC | 86 | 82 |  |  |  |  | 
CCOC(=O)CNP(=O)(CC/C=C(\C)CO)NCC(=O)OCC | 57 | 82 | 7200 | > 100000 | 43 | 1600 | 23000
C/C(=C\CCP(=O)(OCOC(=O)C(C)(C)C)OCOC(=O)C(C)(C)C)CO | 0 |  | 30 | > 100000 |  | 24 | 43
CCOC(=O)[C@H](C)NP(=O)(CCC=C(C)C)N[C@@H](C)C(=O)OCC | 31 | 70 |  |  |  |  | 
CCOC(=O)CNP(=O)(CC/C=C(\C)CO)Oc1ccccc1 (racemic) | 86 |  | 230 | > 100000 |  | 51 | 1500
COC(=O)[C@@H](NP(=O)(CC/C=C(\C)CO)N[C@H](C(=O)OC)C(C)C)C(C)C | 74 | 86 | 5700 | 10000 | 30 | 1900 | 14000
